Test results from ChEMBL document CHEMBL3808334, “Synthesis and in vitro evaluation of novel triazine analogues as anticancer agents and their interaction studies with bovine serum albumin” (Eur J Med Chem, 2016).

Assays:
[1] = Growth inhibition of human UACC62 cells incubated for 48 hrs by sulforhodamine B assay; format: functional; conditions: UACC-62, 48 h
Method in brief: (§1)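 Cells were plated at 5,000–40,000 per well according to doubling time and preincubated 24 h at 37 °C in 5% CO2; time-zero plates were then TCA-fixed. Five concentrations (10-fold or ½-log dilutions, DMSO stock) were incubated 48 h. Cells were TCA-fixed, stained with 0.4% SRB and read at 515 nm. GI50 was taken where [(Ti−Tz)/(C−Tz)]×100 = 50.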

[2] = Growth inhibition of human OVCAR8 cells assessed as cell growth at 10 uM incubated for 48 hrs by sulforhodamine B assay; format: functional; conditions: OVCAR-8, 48 h, read-out: Activity
[3] = Growth inhibition of human Hs 578T cells assessed as cell growth at 10^-8 M incubated for 48 hrs by sulforhodamine B assay; format: functional; conditions: read-out: Activity
[4] = Growth inhibition of human OVCAR4 cells assessed as cell growth at 10^-4 M incubated for 48 hrs by sulforhodamine B assay; format: functional; conditions: OVCAR-4, 48 h, read-out: Activity
[5] = Growth inhibition of human MOLT4 cells assessed as cell growth at 10^-6 M incubated for 48 hrs by sulforhodamine B assay; format: functional; conditions: MOLT-4, 48 h, read-out: Activity
MCF7 = test: Growth inhibition of human MCF7 cells assessed as cell growth at 10^-4 M incubated for 48 hrs by sulforhodamine B assay; format: functional; conditions: MCF7, 48 h, read-out: Activity
M14 = test: Growth inhibition of human M14 cells assessed as cell growth at 10^-4 M incubated for 48 hrs by sulforhodamine B assay; format: functional; conditions: M14, 48 h, read-out: Activity
[6] = Growth inhibition of human OVCAR8 cells assessed as cell growth at 10^-4 M incubated for 48 hrs by sulforhodamine B assay; format: functional; conditions: OVCAR-8, 48 h, read-out: Activity
Malme-3M = test: Growth inhibition of human MALME-3M cells assessed as cell growth at 10^-7 M incubated for 48 hrs by sulforhodamine B assay; format: functional; conditions: read-out: Activity
[7] = Growth inhibition of human prostate cancer cells incubated for 48 hrs by sulforhodamine B assay; format: functional; conditions: Cancer cell lines; for CC50: read-out: LC50 (the source's name)
EKVX = test: Growth inhibition of human EKVX cells incubated for 48 hrs by sulforhodamine B assay; format: functional
Method in brief: (§2)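 Cells seeded at 5,000–40,000/well according to doubling time and preincubated 24 h at 37 °C, 5% CO2. Time-zero plates were TCA-fixed. DMSO concentrate was diluted in medium with 50 µg/ml gentamicin to give five concentrations (10-fold or ½ log steps), then exposed 48 h. Cells were TCA-fixed, stained with 0.4% SRB and read at 515 nm. Percent growth was taken against time-zero and control; GI50, TGI and LC50 derived.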

[8] = Growth inhibition of human OVCAR5 cells assessed as cell growth at 10^-4 M incubated for 48 hrs by sulforhodamine B assay; format: functional; conditions: OVCAR-5, 48 h, read-out: Activity
[9] = Growth inhibition of human HCC2998 cells assessed as cell growth at 10^-6 M incubated for 48 hrs by sulforhodamine B assay; format: functional; conditions: HCC 2998, 48 h, read-out: Activity; method in brief: as §2
[10] = Growth inhibition of human HOP62 cells assessed as cell growth at 10^-7 M incubated for 48 hrs by sulforhodamine B assay; format: functional; conditions: HOP-62, 48 h, read-out: Activity
A498 = test: Growth inhibition of human A498 cells assessed as cell growth at 10^-5 M incubated for 48 hrs by sulforhodamine B assay; format: functional; conditions: A498, 48 h, read-out: Activity
Method in brief: (§3)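 Five-dose assay: five concentrations from 10-fold or ½-log serial dilutions. Cells are plated at 5,000–40,000 per well according to doubling time, grown 24 h, then exposed 48 h at 37 °C, 5% CO₂. Fixed with cold 50% TCA (final addition) for 60 min at 4 °C and stained with 0.4% SRB in 1% acetic acid. Bound dye is solubilized in 10 mM Tris base and read at 515 nm. GI₅₀ is where [(Ti−Tz)/(C−Tz)]×100 = 50, with a time-zero plate as Tz.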

[11] = Growth inhibition of human SF268 cells assessed as cell growth at 10^-8 M incubated for 48 hrs by sulforhodamine B assay; format: functional; conditions: SF-268, 48 h, read-out: Activity
[12] = Growth inhibition of human HOP62 cells incubated for 48 hrs by sulforhodamine B assay; format: functional; conditions: HOP-62, 48 h; method in brief: as §2
786-0 [13] = test: Growth inhibition of human 786-0 cells assessed as cell growth at 10^-4 M incubated for 48 hrs by sulforhodamine B assay; format: functional; conditions: 786-0, 48 h, read-out: Activity; method in brief: as §3
[14] = Growth inhibition of human UACC62 cells assessed as cell growth at 10^-8 M incubated for 48 hrs by sulforhodamine B assay; format: functional; conditions: UACC-62, 48 h, read-out: Activity
[15] = Growth inhibition of human HCT15 cells assessed as cell growth at 10^-6 M incubated for 48 hrs by sulforhodamine B assay; format: functional; conditions: HCT-15, 48 h, read-out: Activity; method in brief: as §2
[16] = Growth inhibition of human SF539 cells assessed as cell growth at 10^-6 M incubated for 48 hrs by sulforhodamine B assay; format: functional; conditions: SF-539, 48 h, read-out: Activity
[17] = Growth inhibition of human PC3 cells incubated for 48 hrs by sulforhodamine B assay; format: functional; conditions: PC-3, 48 h; method in brief: as §1
ACHN = test: Growth inhibition of human ACHN cells assessed as cell growth at 10^-8 M incubated for 48 hrs by sulforhodamine B assay; format: functional; conditions: read-out: Activity; method in brief: as §3
786-0 [18] = test: Growth inhibition of human 786-0 cells assessed as cell growth at 10 uM incubated for 48 hrs by sulforhodamine B assay; format: functional; conditions: 786-0, 48 h, read-out: Activity
Method in brief: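 One-dose screen at 10 µM final. Cells are plated at 5,000–40,000 per well according to doubling time and preincubated 24 h at 37 °C, 5% CO₂. Compound (DMSO stock diluted in medium with 50 µg/ml gentamicin) is then added for 48 h. Growth percent is read by sulforhodamine B staining, absorbance at 515 nm.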

Albumin = Albumin (Bos taurus, UniProt P02769); test: Binding affinity to bovine serum albumin assessed as isoemissive point up to 20 uM by fluorescence spectroscopic analysis relative to control; format: ADME; conditions: cattle, isolated protein
Sequence of Albumin (P02769 whole entry): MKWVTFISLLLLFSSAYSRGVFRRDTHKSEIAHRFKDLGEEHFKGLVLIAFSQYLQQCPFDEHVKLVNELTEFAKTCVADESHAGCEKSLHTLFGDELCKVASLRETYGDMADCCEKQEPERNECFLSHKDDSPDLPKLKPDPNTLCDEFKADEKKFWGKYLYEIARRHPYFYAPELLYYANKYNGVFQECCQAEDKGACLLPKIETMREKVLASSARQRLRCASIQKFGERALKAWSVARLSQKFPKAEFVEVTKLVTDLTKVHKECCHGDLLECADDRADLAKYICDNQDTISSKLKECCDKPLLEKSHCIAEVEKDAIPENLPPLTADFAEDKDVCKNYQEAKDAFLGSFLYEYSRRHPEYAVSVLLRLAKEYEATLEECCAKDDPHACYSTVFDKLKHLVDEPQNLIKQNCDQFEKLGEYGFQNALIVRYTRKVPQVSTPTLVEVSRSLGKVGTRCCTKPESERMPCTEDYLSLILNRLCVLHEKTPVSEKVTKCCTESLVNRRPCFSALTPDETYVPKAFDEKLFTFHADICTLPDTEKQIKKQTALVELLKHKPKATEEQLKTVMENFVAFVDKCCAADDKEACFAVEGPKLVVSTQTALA
Method in brief: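 Fluorescence titration of 10 µM BSA in 0.1 M phosphate buffer pH 7.4 with compound at 0–20 µM, diluted from DMSO stocks. Excitation 280 nm, slit 10 nm, 1 cm quartz cell, 300 K. Changes in the 350 nm Trp emission, new bands near 370–373 nm and isoemissive points are read against BSA alone.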

[19] = read-out: LC50 (the source's name)
[20] = read-out: pLC50 (the source's name) (converted)

## c1ccc(-c2nc(Nc3ccc(-c4nc5ccccc5[nH]4)cc3)nc(N3CCOCC3)n2)cc1
[1]; read-out: GI50
  GI50: 1660 nM
[1]; [19]
  CC50: 7.29 µM
[1]; read-out: TGI
  TGI: 3.48 µM
[1]; read-out: pGI50 (converted)
  GI50: 1660 nM
[1]; [20]
  CC50: 7.24 µM
[1]; read-out: pTGI (converted)
  TGI: 3.47 µM
[2]
  growth at 10 µM: -50.4%
[3]
  growth at 0.01 µM: 94%
[4]
  growth at 100 µM: -98%
[5]
  growth at 1 µM: 65%
MCF7
  growth at 100 µM: -52%
M14
  growth at 100 µM: -79%
[6]
  growth at 100 µM: -61%
Malme-3M
  growth at 0.1 µM: 131%
[7]
  GI50: 1510 nM
  TGI: 3.07 µM
  CC50: 6.25 µM
EKVX; read-out: GI50
  GI50: 1590 nM
EKVX; read-out: LC50
  LC50: 7.33 µM
EKVX; read-out: TGI
  TGI: 3.42 µM
EKVX; read-out: pGI50 (converted)
  GI50: 1580 nM
EKVX; read-out: pLC50 (converted)
  LC50: 7.41 µM
EKVX; read-out: pTGI (converted)
  TGI: 3.39 µM
[8]
  growth at 100 µM: -75%
[9]
  growth at 1 µM: 93%
[10]
  growth at 0.1 µM: 93%
A498
  growth at 10 µM: -76%
[11]
  growth at 0.01 µM: 96%
[12]; read-out: GI50
  GI50: 1730 nM
[12]; read-out: LC50
  LC50: 7.16 µM
[12]; read-out: TGI
  TGI: 3.52 µM
[12]; read-out: pGI50 (converted)
  GI50: 1740 nM
[12]; read-out: pLC50 (converted)
  LC50: 7.08 µM
[12]; read-out: pTGI (converted)
  TGI: 3.55 µM
786-0 [13]
  growth at 100 µM: -71%
[14]
  growth at 0.01 µM: 94%
[15]
  growth at 1 µM: 13%
[16]
  growth at 1 µM: 74%
[17]; read-out: GI50
  GI50: 1800 nM
[17]; [19]
  CC50: 7.37 µM
[17]; read-out: TGI
  TGI: 3.64 µM
[17]; read-out: pGI50 (converted)
  GI50: 1820 nM
[17]; [20]
  CC50: 7.41 µM
[17]; read-out: pTGI (converted)
  TGI: 3.63 µM
ACHN
  growth at 0.01 µM: 96%
786-0 [18]
  growth at 10 µM: -88.9%
Albumin
  Activity: 357 nm

## Fc1ccc(-c2nc(Nc3ccc(-c4nc5ccccc5[nH]4)cc3)nc(N3CCOCC3)n2)cc1
[1]; read-out: GI50
  GI50: 1700 nM
[1]; read-out: TGI
  TGI: 3.56 µM
[1]; read-out: pGI50 (converted)
  GI50: 1700 nM
[1]; read-out: pTGI (converted)
  TGI: 3.55 µM
[2]
  growth at 10 µM: 39.2%
[3]
  growth at 0.01 µM: 95%
[4]
  growth at 100 µM: -23%
[5]
  growth at 1 µM: 87%
MCF7
  growth at 100 µM: 1%
M14
  growth at 100 µM: -80%
[6]
  growth at 100 µM: -44%
Malme-3M
  growth at 0.1 µM: 95%
[7]
  GI50: 3460 nM
  TGI: 6.66 µM
  CC50: > 100 µM
EKVX; read-out: GI50
  GI50: 2600 nM
EKVX; read-out: LC50
  LC50: > 100 µM
EKVX; read-out: TGI
  TGI: > 100 µM
EKVX; read-out: pGI50 (converted)
  GI50: 2630 nM
EKVX; read-out: pLC50 (converted)
  LC50: > 100 µM
EKVX; read-out: pTGI (converted)
  TGI: > 100 µM
[8]
  growth at 100 µM: -31%
[9]
  growth at 1 µM: 94%
[10]
  growth at 0.1 µM: 97%
A498
  growth at 10 µM: -60%
[11]
  growth at 0.01 µM: 95%
[12]; read-out: GI50
  GI50: 2110 nM
[12]; read-out: LC50
  LC50: > 100 µM
[12]; read-out: TGI
  TGI: 5.3 µM
[12]; read-out: pGI50 (converted)
  GI50: 2090 nM
[12]; read-out: pLC50 (converted)
  LC50: > 100 µM
[12]; read-out: pTGI (converted)
  TGI: 5.25 µM
786-0 [13]
  growth at 100 µM: -68%
[14]
  growth at 0.01 µM: 91%
[15]
  growth at 1 µM: 74%
[16]
  growth at 1 µM: 80%
[17]; read-out: GI50
  GI50: 2390 nM
[17]; [19]
  CC50: > 100 µM
[17]; read-out: TGI
  TGI: 6.66 µM
[17]; read-out: pGI50 (converted)
  GI50: 2400 nM
[17]; [20]
  CC50: > 100 µM
[17]; read-out: pTGI (converted)
  TGI: 6.61 µM
ACHN
  growth at 0.01 µM: 100%
786-0 [18]
  growth at 10 µM: -60%
Albumin
  Activity: 341 nm
